# Reference: ChEMBL document CHEMBL1155167, “Fluoroquinolone resistance in atypical pneumococci and oral streptococci: evidence of horizontal gene transfer of fluoroquinolone resistance determinants from Streptococcus pneumoniae” (2007)
# Legend:
# Assay type in all cases: functional
# Streptococcus oralis [1] = test: Antimicrobial activity against Streptococcus oralis HK417 with gyrA Ser114Gly, and parC Ser52Gly, Asn91Asp mutation by broth dilution method
# Procedure, shortened: (§1)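 Ciprofloxacin and levofloxacin MICs were determined by broth dilution following CLSI (formerly NCCLS) guidance. S. pneumoniae ATCC 6303 and ATCC 49619 served as control strains. Reference strains were S. mitis ATCC 49456 and S. oralis ATCC 10557. The clinical isolates came from patients at a Hong Kong teaching hospital.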
# Streptococcus oralis [2] = test: Antimicrobial activity against Streptococcus oralis HK312 with gyrA Ser114Gly, and parC Ser52Gly, Asn91Asp mutation by broth dilution method; procedure, shortened: as §1
# Streptococcus mitis [3] = test: Antimicrobial activity against Streptococcus mitis HK680 with gyrA Ser114Gly, and parC Ser52Gly, Asn91Asp mutation by broth dilution method; procedure, shortened: as §1
# Streptococcus oralis [4] = test: Antimicrobial activity against Streptococcus oralis HK271 with gyrA Ser114Gly, and parC Ser52Gly, Asn91Asp mutation by broth dilution method; procedure, shortened: as §1
# Streptococcus mitis [5] = test: Antimicrobial activity against Streptococcus mitis ATCC 49456 with gyrA Ser114Gly, and parC Ser52Gly, Asn91Asp, Glu135Asp mutation by broth dilution method; procedure, shortened: as §1
# Streptococcus oralis [6] = test: Antimicrobial activity against Streptococcus oralis HK62 with gyrA Ser114Gly, and parC Ser52Gly, Asn91Asp mutation by broth dilution method; procedure, shortened: as §1
# Streptococcus oralis [7] = test: Antimicrobial activity against Streptococcus oralis HK300 with gyrA Ser114Gly, and parC Ser52Gly, Asn91Asp mutation by broth dilution method; procedure, shortened: as §1
# Streptococcus oralis [8] = test: Antimicrobial activity against Streptococcus oralis ATCC 10557 with gyrA Ser114Gly, and parC Ser52Gly, Asn91Asp mutation by broth dilution method; procedure, shortened: as §1
# Streptococcus oralis [9] = test: Antimicrobial activity against Streptococcus oralis HK232 with gyrA Ser114Gly, and parC Ser52Gly, Asn91Asp mutation by broth dilution method; procedure, shortened: as §1
# Streptococcus viridans [10] = test: Antimicrobial activity against Viridans streptococcus L20 with gyrB Ser494Thr, parC Ser52Gly and Asn91Asp mutation by broth dilution method; procedure, shortened: as §1
# Streptococcus oralis [11] = test: Antimicrobial activity against Streptococcus oralis HK575 with gyrA Ser114Gly, Leu155Val and parC Ser52Gly, Asn91Asp, Pro140Ser mutation by broth dilution method; procedure, shortened: as §1
# Streptococcus oralis [12] = test: Antimicrobial activity against Streptococcus oralis HK754 with gyrA Ser81Leu, Ser114Gly, gyrB Ser494Thr, parC Ser52Gly, Asp83Tyr, Asn91Asp and parE Arg447Ser mutation by broth dilution method; procedure, shortened: as §1
# Streptococcus oralis [13] = test: Antimicrobial activity against Streptococcus oralis HK579 with gyrA Ser114Gly, and parC Ser52Gly, Asn91Asp mutation by broth dilution method; procedure, shortened: as §1
# Streptococcus viridans [14] = test: Antimicrobial activity against Viridans streptococcus L17 with gyrA Ser114Gly, gyrB Ser494Thr and parC Ser52Gly, Asn91Asp mutation by broth dilution method; procedure, shortened: as §1
# Streptococcus oralis [15] = test: Antimicrobial activity against Streptococcus oralis HK386 with gyrA Ser114Gly, and parC Ser52Gly, Asn91Asp mutation by broth dilution method; procedure, shortened: as §1
# Streptococcus mitis [16] = test: Antimicrobial activity against Streptococcus mitis HK651 with gyrA Ser114Gly, and parC Ser52Gly, Asn91Asp mutation by broth dilution method; procedure, shortened: as §1
# Streptococcus oralis [17] = test: Antimicrobial activity against Streptococcus oralis HK553 with gyrA Ser114Gly, and parC Ser52Gly, Asn91Asp mutation by broth dilution method; procedure, shortened: as §1
# Streptococcus mitis [18] = test: Antimicrobial activity against Streptococcus mitis HK141 with gyrA Ser114Gly, and parC Ser52Gly, Asn91Asp mutation by broth dilution method; procedure, shortened: as §1
# Streptococcus oralis [19] = test: Antimicrobial activity against Streptococcus oralis HK299 with gyrA Ser114Gly, and parC Ser52Gly, Asn91Asp mutation by broth dilution method; procedure, shortened: as §1
# Streptococcus viridans [20] = test: Antimicrobial activity against Viridans streptococcus L26 gyrA Ser81Phe and parC Lys137Asn mutation by broth dilution method; procedure, shortened: as §1
# Streptococcus viridans [21] = test: Antimicrobial activity against Viridans streptococcus L16 with gyrA Ser114Gly, gyrB Ser494Thr and parC Ser52Gly, Asn91Asp mutation by broth dilution method; procedure, shortened: as §1
# Streptococcus oralis [22] = test: Antimicrobial activity against Streptococcus oralis HK816 with gyrA Ser81Leu, Ser114Gly and parC Ser52Gly, Ser79Tyr, Asn91Asp mutation by broth dilution method; procedure, shortened: as §1
# Streptococcus oralis [23] = test: Antimicrobial activity against Streptococcus oralis HK51with gyrA Ser114Gly, and parC Ser52Gly, Asn91Asp mutation by broth dilution method; procedure, shortened: as §1
# Streptococcus mitis [24] = test: Antimicrobial activity against Streptococcus mitis HK260 with gyrA Ser114Gly, and parC Ser52Gly, Asn91Asp mutation by broth dilution method; procedure, shortened: as §1
# Streptococcus oralis [25] = test: Antimicrobial activity against Streptococcus oralis HK619 with gyrA Ser114Gly, and parC Ser52Gly, Asn91Asp mutation by broth dilution method; procedure, shortened: as §1
# Streptococcus viridans [26] = test: Antimicrobial activity against Viridans streptococcus L21 with gyrB Ser494Thr and parC Lys137Asn mutation by broth dilution method; procedure, shortened: as §1
# Streptococcus mitis [27] = test: Antimicrobial activity against Streptococcus mitis HK666 with gyrA Ser114Gly, and parC Ser52Gly, Asn91Asp, Glu135Asp mutation by broth dilution method; procedure, shortened: as §1
# Streptococcus mitis [28] = test: Antimicrobial activity against Streptococcus mitis HK467 with gyrA Ser114Gly, Leu155Val and parC Ser52Gly, Asn91Asp, mutation by broth dilution method; procedure, shortened: as §1
# Streptococcus oralis [29] = test: Antimicrobial activity against Streptococcus oralis HK587 with gyrA Ser114Gly, and parC Ser52Gly, Asn91Asp mutation by broth dilution method; procedure, shortened: as §1
# Streptococcus mitis [30] = test: Antimicrobial activity against Streptococcus mitis HK188 with gyrA Ser114Gly, and parC Ser52Gly, Asn91Asp, Glu135Asp mutation by broth dilution method; procedure, shortened: as §1
# Streptococcus oralis [31] = test: Antimicrobial activity against Streptococcus oralis HK122 with gyrA Ser114Gly, and parC Ser52Gly, Asn91Asp mutation by broth dilution method; procedure, shortened: as §1
# Streptococcus viridans [32] = test: Antimicrobial activity against Viridans streptococcus L19 with gyrA Ser114Gly, gyrB Ser494Thr, parC Ser52Gly, Asn91Asp and parE Ile460Val mutation by broth dilution method; procedure, shortened: as §1
# Streptococcus mitis [33] = test: Antimicrobial activity against Streptococcus mitis HK677 with gyrA Ser81Leu, Ser114Gly, gyrB Ser494Thr, parC Ser52Gly, Asp83Tyr, Asn91Asp and parE Arg447Ser mutation by broth dilution method; procedure, shortened: as §1
# Streptococcus oralis [34] = test: Antimicrobial activity against Streptococcus oralis HK123 with gyrA Ser114Gly, and parC Ser52Gly, Asn91Asp mutation by broth dilution method; procedure, shortened: as §1
# Streptococcus viridans [35] = test: Antimicrobial activity against Viridans streptococcus L18 with gyrA Ser114Gly, Asp142Asn, gyrB Ser494Thr and parE Ile460Val mutation by broth dilution method; procedure, shortened: as §1
# Streptococcus viridans [36] = test: Antimicrobial activity against Viridans streptococcus L2 with gyrA Ser114Gly, gyrB Ser494Thr and parC Ser52Gly, Asn91Asp mutation by broth dilution method; procedure, shortened: as §1
# Streptococcus mitis [37] = test: Antimicrobial activity against Streptococcus mitis HK29 with gyrA Ser114Gly, and parC Ser52Gly, Asn91Asp mutation by broth dilution method; procedure, shortened: as §1
# Streptococcus mitis [38] = test: Antimicrobial activity against Streptococcus mitis HK125807 with gyrA Ser114Gly, and parC Ser52Gly, Asn91Asp mutation by broth dilution method; procedure, shortened: as §1
# Streptococcus mitis [39] = test: Antimicrobial activity against Streptococcus mitis HK137453 with gyrA Ser114Gly, and parC Ser52Gly, Asn91Asp mutation by broth dilution method; procedure, shortened: as §1
# Streptococcus oralis [40] = test: Antimicrobial activity against Streptococcus oralis HK574 with gyrA Ser114Gly, Leu155Val, gyrB Ile385Val, Met483Thr, Ser494Thr and parC Ser52Gly, Asn91Asp mutation by broth dilution method; procedure, shortened: as §1
# Streptococcus viridans [41] = test: Antimicrobial activity against Viridans streptococcus L7 with gyrA Ser114Gly, gyrB Ser494Thr and parC Ser52Gly, Asn91Asp mutation by broth dilution method; procedure, shortened: as §1
# Streptococcus mitis [42] = test: Antimicrobial activity against Streptococcus mitis HK135786 with gyrA Ser114Gly, and parC Ser52Gly, Asn91Asp mutation by broth dilution method; procedure, shortened: as §1
# Streptococcus oralis [43] = test: Antimicrobial activity against Streptococcus oralis HK496 with gyrA Ser114Gly, and parC Ser52Gly, Asn91Asp mutation by broth dilution method; procedure, shortened: as §1
smiles,measurement,setting,value
C[C@H]1COc2c(N3CCN(C)CC3)c(F)cc3c(=O)c(C(=O)O)cn1c23.C[C@H]1COc2c(N3CCN(C)CC3)c(F)cc3c(=O)c(C(=O)O)cn1c23.O [LEVOFLOXACIN],MIC,Streptococcus oralis [1],1 µg/mL
same,MIC,Streptococcus oralis [2],1 µg/mL
same,MIC,Streptococcus mitis [3],1 µg/mL
same,MIC,Streptococcus oralis [4],1 µg/mL
same,MIC,Streptococcus mitis [5],1 µg/mL
same,MIC,Streptococcus oralis [6],1 µg/mL
same,MIC,Streptococcus oralis [7],1 µg/mL
same,MIC,Streptococcus oralis [8],1 µg/mL
same,MIC,Streptococcus oralis [9],1 µg/mL
same,MIC,Streptococcus viridans [10],2 µg/mL
same,MIC,Streptococcus oralis [11],1 µg/mL
same,MIC,Streptococcus oralis [12],≥ 32 µg/mL
same,MIC,Streptococcus oralis [13],2 µg/mL
same,MIC,Streptococcus viridans [14],1 µg/mL
same,MIC,Streptococcus oralis [15],2 µg/mL
same,MIC,Streptococcus mitis [16],0.5 µg/mL
same,MIC,Streptococcus oralis [17],1 µg/mL
same,MIC,Streptococcus mitis [18],0.5 µg/mL
same,MIC,Streptococcus oralis [19],2 µg/mL
same,MIC,Streptococcus viridans [20],16 µg/mL
same,MIC,Streptococcus viridans [21],1 µg/mL
same,MIC,Streptococcus oralis [22],32 µg/mL
same,MIC,Streptococcus oralis [23],2 µg/mL
same,MIC,Streptococcus mitis [24],< 0.25 µg/mL
same,MIC,Streptococcus oralis [25],2 µg/mL
same,MIC,Streptococcus viridans [26],2 µg/mL
same,MIC,Streptococcus mitis [27],2 µg/mL
same,MIC,Streptococcus mitis [28],1 µg/mL
same,MIC,Streptococcus oralis [29],2 µg/mL
same,MIC,Streptococcus mitis [30],0.5 µg/mL
same,MIC,Streptococcus oralis [31],1 µg/mL
same,MIC,Streptococcus viridans [32],2 µg/mL
same,MIC,Streptococcus mitis [33],≥ 32 µg/mL
same,MIC,Streptococcus oralis [34],1 µg/mL
same,MIC,Streptococcus viridans [35],2 µg/mL
same,MIC,Streptococcus viridans [36],2 µg/mL
same,MIC,Streptococcus mitis [37],2 µg/mL
same,MIC,Streptococcus mitis [38],1 µg/mL
same,MIC,Streptococcus mitis [39],1 µg/mL
same,MIC,Streptococcus oralis [40],2 µg/mL
same,MIC,Streptococcus viridans [41],2 µg/mL
same,MIC,Streptococcus mitis [42],1 µg/mL
same,MIC,Streptococcus oralis [43],1 µg/mL
